This is an account of results in ChEMBL document CHEMBL2062472, “N-(2-oxo-3-oxetanyl)carbamic acid esters as N-acylethanolamine acid amidase inhibitors: synthesis and structure-activity and structure-property relationships” (J Med Chem, 2012).

Molecules are shown by their SMILES.

Series [1] is described as follows: Apparent Half life of the compound in 0.01 M phosphate-buffered saline at pH 7.4. The class given is physicochemical. The settings on record: read-out: t1/2(app). Put shortly:
(§1)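 Compound (from DMSO stock; 1% DMSO final) incubated at 1–100 μM final at 37 °C with shaking, ionic strength 0.15 M, in 0.01 M PBS pH 7.4 or 0.01 M phosphate buffer pH 5.0. Aliquots taken over time were analysed by RP-HPLC. Apparent t1/2 came from pseudo-first-order rate constants (linear regression of log[compound] vs time), reported as mean ± SD of three experiments.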

Series [2] in a line: Apparent Half life of the compound in 0.01 M phosphate buffer at pH 5. The settings on record: read-out: t1/2(app). In kind it is physicochemical. A digest of the protocol: as §1
A short description of series [3]: Drug degradation in 0.01 M phosphate-buffered saline at pH 7.4 assessed as N-acylated L-serine product formation by HPLC-UV-MS analysis. The class given is physicochemical. The settings on record: buffer. A digest of the protocol:
(§2)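 Compound incubated at 37 °C in 0.01 M phosphate buffer pH 5.0 or 0.01 M PBS pH 7.4 (μ = 0.15 M; 1% DMSO) for up to 3 days. Degradation products were followed by RP-HPLC-UV and ESI-MS on a C18 column with acetonitrile/10 mM ammonium acetate (pH 7.0) mobile phase. Products were quantified against calibration curves of pure standards.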

Series [4] in a line: Drug degradation in 0.01 M phosphate buffer at pH 5 assessed as N-acylated L-serine product formation by HPLC-UV-MS analysis. In kind it is physicochemical. A digest of the protocol: as §2
Another series concerns the target Albumin (Bos taurus, UniProt P02769). As to the kind of experiment: Apparent half life of the compound in bovine serum albumin in phosphate-buffered saline at pH 7.4. The class given is ADME. The settings on record: cattle, read-out: t1/2(app). Put shortly: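 Compound incubated at 5–100 μM final (1% DMSO) at 37 °C in 20 mg/mL bovine serum albumin in PBS pH 7.4. Aliquots were quenched with 2 volumes of CH3CN, centrifuged, and analysed by RP-HPLC. Apparent t1/2 came from pseudo-first-order regression of log[compound] vs time.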

Series [5] can be described thus: Apparent half life of the compound in rat plasma by HPLC analysis. The class given is ADME, cell-free. The settings on record: read-out: t1/2(app) (converted). Put shortly:
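Pooled heparinized plasma from male Wistar rats was diluted to 80% (v/v) with PBS pH 7.4. Compound was added at 5–100 μM final (1% DMSO) and incubated at 37 °C with shaking. Aliquots were quenched with 2 volumes of CH3CN, centrifuged, and analysed by RP-HPLC. t1/2 came from log[compound]-vs-time regression, as mean ± SD of three experiments.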

Series [6] is described as follows: Apparent Half life of the compound in 0.01 M phosphate buffer at pH 5 in presence of 3 mM DTT. Particulars: read-out: t1/2(app); call rule not given here.
Series [7] deals with T1, N-acylethanolamine-hydrolyzing acid amidase (Rattus norvegicus, UniProt Q5KTC7).
T1 sequence (Q5KTC7 whole entry): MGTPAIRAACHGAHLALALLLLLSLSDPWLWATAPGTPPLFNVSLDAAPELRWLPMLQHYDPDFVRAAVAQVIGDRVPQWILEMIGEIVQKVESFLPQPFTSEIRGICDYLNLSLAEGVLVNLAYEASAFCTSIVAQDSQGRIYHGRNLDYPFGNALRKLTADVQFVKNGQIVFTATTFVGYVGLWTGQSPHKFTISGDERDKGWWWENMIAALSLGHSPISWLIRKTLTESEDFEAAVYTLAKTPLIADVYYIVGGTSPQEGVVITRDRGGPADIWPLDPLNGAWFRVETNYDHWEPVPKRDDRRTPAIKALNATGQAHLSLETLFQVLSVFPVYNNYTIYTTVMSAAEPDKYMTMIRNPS
As to the kind of experiment: Inhibition of rat recombinant NAAA expressed in HEK293 cells using heptadecenoylethanolamide as substrate after 30 mins by LC/MS analysis. In kind it is cell-based. A digest of the protocol:
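Recombinant rat NAAA incubated 30 min at 37 °C in 50 mM sodium hydrogen phosphate buffer pH 5.0 containing 0.1% Triton X-100, 3 mM DTT and heptadecenoylethanolamide substrate (50 mM as printed). The reaction was stopped with cold methanol containing 1 nmol heptadecanoic acid. Product was measured by LC/MS with negative ESI, selected ion monitoring at m/z 267.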

Series [8] in a line: Drug degradation in 0.01 M phosphate buffer at pH 5 assessed as N-(2-Naphthoyl)-L-serine product formation at > 2 hrs by HPLC-UV-MS analysis. In kind it is physicochemical. The settings on record: pH 5, 2 h. Put shortly: as §2
Series [9] in a line: Drug degradation in 0.01 M phosphate buffer at pH 5 assessed as 2-Naphtholic acid product formation at > 2 hrs by HPLC-UV-MS analysis. In kind it is physicochemical. Particulars: pH 5, 2 h. A digest of the protocol: as §2
A short description of series [10]: Drug degradation in 0.01 M phosphate-buffered saline at pH 7.4 assessed as N-(2-Naphthoyl)-L-serine product formation by HPLC-UV-MS analysis. In kind it is physicochemical. Particulars: buffer. Put shortly: as §2
Series [11] is described as follows: Drug degradation in 0.01 M phosphate-buffered saline at pH 7.4 assessed as 2-naphtholic acid product formation after 24 hrs by HPLC-UV-MS analysis. In kind it is physicochemical. Particulars: buffer, pH 7.4, 24 h. Put shortly: as §2
The nature of series [12]: Drug degradation in 0.01 M phosphate buffer at pH 5 assessed as O-(2-naphthoyl)-L-serine product formation by HPLC-UV-MS analysis. In kind it is physicochemical. A digest of the protocol: as §2
A short description of series [13]: Drug degradation in 0.01 M phosphate buffer at pH 5 assessed as time required for N-(2-Naphthoyl)-L-serine product formation by HPLC-UV-MS analysis. In kind it is physicochemical. A digest of the protocol:
as §2

The nature of series [14]: Drug degradation in 0.01 M phosphate buffer at pH 5 assessed as time required for O-(2-naphthoyl)-L-serine product formation by HPLC-UV-MS analysis. In kind it is physicochemical. Put shortly:
as §2

Albumin, sequence (P02769 whole entry): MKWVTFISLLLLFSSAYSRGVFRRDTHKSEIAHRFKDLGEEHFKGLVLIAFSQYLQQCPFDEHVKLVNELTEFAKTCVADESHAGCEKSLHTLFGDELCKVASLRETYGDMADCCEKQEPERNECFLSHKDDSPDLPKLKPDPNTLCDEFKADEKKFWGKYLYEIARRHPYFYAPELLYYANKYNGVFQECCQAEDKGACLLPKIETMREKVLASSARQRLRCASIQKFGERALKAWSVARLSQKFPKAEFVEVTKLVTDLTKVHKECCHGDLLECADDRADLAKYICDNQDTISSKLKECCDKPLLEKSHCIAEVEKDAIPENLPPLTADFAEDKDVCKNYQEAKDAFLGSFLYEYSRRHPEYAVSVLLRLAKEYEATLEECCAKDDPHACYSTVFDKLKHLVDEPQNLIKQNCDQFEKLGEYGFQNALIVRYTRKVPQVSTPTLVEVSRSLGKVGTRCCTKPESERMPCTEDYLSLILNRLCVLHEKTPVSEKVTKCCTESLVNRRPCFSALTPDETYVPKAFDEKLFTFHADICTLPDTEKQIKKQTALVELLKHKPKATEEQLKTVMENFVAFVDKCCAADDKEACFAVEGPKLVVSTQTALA

For `O=C(N[C@H]1COC1=O)c1ccc(-c2ccccc2)cc1`, the half-life in series [1] is 12.6 min; in series [2], 28.4 min; at Albumin, 3.3 min; in series [5], 0.533 min; in series [6], 20.9 min. In addition, the Drug degradation result in series [3] and in series [4] was “Active” throughout.
In the case of `C[C@H]1OC(=O)[C@H]1NC(=O)OC(C)(C)C`, the half-life in series [1] is 143 min; in [2] it was 217 min; on Albumin, 121 min; in [5], 0.217 min; in [6] it was 149 min. In series [7], the IC50 is greater than 80 µM.
For the compound `C[C@@H]1OC(=O)[C@@H]1NC(=O)OCCCCCc1ccccc1`, the half-life was 110 min in series [1]; 194 min in [2]; 11.4 min on Albumin; less than 0.167 min in [5]; 134 min in series [6]. The IC50 in [7] amounted to 0.13 µM.
With `O=C(N[C@H]1COC1=O)c1ccc(OCc2ccccc2)cc1`, the half-life in [1] was 13.4 min; in series [2], 23.2 min; at Albumin, 5.8 min; in [5], 1.08 min; in [6] it was 18.8 min. Besides, the Drug degradation result in series [3] and in series [4] was “Active” each time.
Consider `O=C(NCc1ccccc1)N[C@@H]1COC1=O`, for which the IC50 in series [7] came out at 49.2 µM.
In the case of `O=C1OCC1CCCCc1ccccc1` (stereo not drawn), the half-life in [1] was 93.5 min; in series [2] it was 115 min; at Albumin it was 15.1 min; in series [5], 0.233 min; in [6] it was 114 min.
Take `O=C(N[C@@H]1COC1=O)OCc1ccccc1`: in [7], the IC50 came to 0.7 µM.
On the same count and under the same terms, with `C[C@H]1OC(=O)[C@@H]1NC(=O)OC(C)(C)C` the figure was 4.9 µM.
For `O=C(N[C@H]1COC1=O)c1ccc2ccccc2c1`, the Drug degradation entry in [8], in [9], in series [3], in series [4], in series [10] and in series [11] was “Active” in each case. In addition, in [12], the Drug degradation entry is reported as “Active”. Also, the half-life in series [1] was 9.8 min; in series [2], 19 min; on Albumin it was less than 1 min; in series [5], less than 0.167 min; in series [6] it was 15.9 min. Moreover, the Time result in series [13] and in series [14] was “<= 2 hr” throughout.
For `CC(C)(C)OC(=O)N[C@@H]1COC1=O`, in series [7], the IC50 was determined as 0.5 µM.
`O=C(N[C@H]1COC1=O)OCc1ccccc1`: the half-life in series [1] is 26.7 min; in series [2], 39.2 min; on Albumin, 1.2 min; in series [5], less than 0.167 min; in [6] it was 30.5 min.
In the case of `COc1ccc2cc(C(=O)N[C@H]3COC3=O)ccc2c1`, the half-life is 8.2 min in series [1]; 18.1 min in series [2]; less than 1 min at Albumin; 0.483 min in series [5]; 19.1 min in series [6]. Moreover, the Drug degradation entry in series [3] and in series [4] was “Active” throughout.
For `CCOC(=O)c1ccc2cc(C(=O)N[C@H]3COC3=O)ccc2c1`, the half-life in series [1] was 12.1 min; in [2] it was 25.1 min; at Albumin it was 3.2 min; in series [5] it was 1.25 min; in [6], 20.9 min. For the same compound, the Drug degradation entry in series [3] and in series [4] was “Active” each time.
In the case of `O=C(NC1CCC1=O)OCc1ccccc1` (racemic), in series [7], the IC50 was greater than 100 µM.
On the same count and under the same terms, for `O=C(N[C@H](CO)C(=O)O)OCc1ccccc1` the value was greater than 100 µM.
On the same count and under the same terms, with `C[C@H]1OC(=O)[C@H]1NC(=O)OCc1ccccc1` the figure was 10 µM.
Consider `C[C@@H]1OC(=O)[C@@H]1NC(=O)OCc1ccccc1`, for which the half-life in series [1] was 108 min; in series [2], 185 min; at Albumin, 5.1 min; in series [5] it was less than 0.167 min; in series [6] it was 127 min. Further, the IC50 in series [7] worked out at 1 µM.
For the compound `O=C(N[C@@H](CO)C(=O)O)OCc1ccccc1`, the IC50 in series [7] was greater than 100 µM.
`O=C(N[C@H]1COC1=O)c1ccc(C(=O)Oc2ccccc2)cc1`: the half-life in [1] is 9.8 min; in series [2] it was 23.7 min; on Albumin, 2.7 min; in series [5] it was less than 0.167 min; in [6], 19.5 min. The Drug degradation result in series [3] and in [4] was “Active” throughout.
Turning to `O=C(NCc1ccccc1)N[C@H]1COC1=O`, the half-life is 3.3 min in series [1]; 29.7 min in series [2]; 4.6 min at Albumin; less than 0.167 min in [5]; 25.1 min in series [6]. In series [7], the IC50 was found to be 15 µM.
With `C[C@@H]1OC(=O)[C@H]1NC(=O)OC(C)(C)C`, the half-life in series [1] was 80.7 min; in [2], 93.8 min; on Albumin it was 87.7 min; in series [5], less than 0.167 min; in series [6], 80.4 min. Besides, the IC50 in series [7] came out at 0.19 µM.
In the case of `O=C(CCc1ccccc1)N[C@H]1COC1=O`, the half-life in series [1] was 18 min; in series [2], 23.1 min; at Albumin, 7 min; in series [5], less than 0.167 min; in series [6] it was 19 min. Further, the Drug degradation result in series [3] and in series [4] was “Active” throughout.
Regarding `CC(C)(C)OC(=O)N[C@H]1COC1=O`, the half-life in series [1] was 33.7 min; in series [2], 43.4 min; at Albumin, 19.6 min; in [5], less than 0.167 min; in series [6], 39 min. Moreover, the IC50 in [7] was 0.58 µM.
On to `O=C(NC1CCC1)OCc1ccccc1` [CYCLOBUTYLCARBAMIC ACID BENZYL ESTER], for which the IC50 in [7] was greater than 100 µM.
Take `C[C@H]1OC(=O)[C@H]1NC(=O)CCc1ccccc1`: the half-life in series [1] was 73.8 min; in series [2] it was 135 min; on Albumin, 16 min; in series [5], less than 0.167 min; in series [6] it was 100 min. In addition, the Drug degradation result in [3] and in series [4] was “Active” in each case.
